Measurements taken from ChEMBL document CHEMBL3813671, “Unexpected Discovery of Dichloroacetate Derived Adenosine Triphosphate Competitors Targeting Pyruvate Dehydrogenase Kinase To Inhibit Cancer Proliferation” (J Med Chem, 2016).
The source made the active and inactive calls. The calls are words filed in the database; no cut-off is given here.

Experiments:
MCF7 [1] = test: Reversal of hyperpolarized mitochondrial membrane potential in human MCF7 cells assessed as cells with vital and intact mitochondrial membranes at 20 uM after 12 hrs by JC1 staining-based flow cytometric analysis; format: functional
Summary of the method: (§1)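 MCF-7 cells treated 12 h (5, 10 or 20 µM), then stained with JC-1. Depolarization read as the ratio of green J-monomer to red J-aggregate fluorescence.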

MCF7 [2] = test: Induction of apoptosis in human MCF7 assessed as necrotic cells at 20 uM after 10 hrs by FITC-annexin V/propidium iodide staining-based flow cytometric analysis (reference value: 1.86%); format: functional
[3] = target: T1, [Pyruvate dehydrogenase (acetyl-transferring)] kinase isozyme 1, mitochondrial (Homo sapiens, UniProt Q15118); test: Inhibition of PDK1 in human MCF7 cells assessed as increase in oxygen consumption rate at 5 to 20 uM after 12 hrs; format: cell-based
T1 sequence (Q15118 whole entry): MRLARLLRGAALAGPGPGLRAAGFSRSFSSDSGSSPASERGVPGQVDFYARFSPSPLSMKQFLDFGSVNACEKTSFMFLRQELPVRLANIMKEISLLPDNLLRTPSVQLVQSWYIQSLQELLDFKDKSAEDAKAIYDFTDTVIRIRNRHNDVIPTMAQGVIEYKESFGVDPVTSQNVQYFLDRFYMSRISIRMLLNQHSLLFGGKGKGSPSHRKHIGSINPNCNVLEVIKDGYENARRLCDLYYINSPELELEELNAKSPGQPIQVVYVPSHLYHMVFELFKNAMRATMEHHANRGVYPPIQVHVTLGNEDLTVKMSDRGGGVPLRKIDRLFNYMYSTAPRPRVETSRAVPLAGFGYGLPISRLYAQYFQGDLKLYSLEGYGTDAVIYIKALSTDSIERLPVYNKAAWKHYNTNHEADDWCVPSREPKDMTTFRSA
Summary of the method: (§2)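 MCF-7 cells at 2.7×10⁴ cells/well in XF24 plates, attached, then grown 24 h at 37 °C in 5% CO2. Treated 12 h at 5, 10 or 20 µM, rinsed into glycolysis stress-test medium and held 1 h at 37 °C without CO2. OCR, ECAR and PPR then measured on a Seahorse XFe24 analyser. Significance P < 0.05 versus untreated control.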

MCF7 [4] = test: Reversal of hyperpolarized mitochondrial membrane potential in human MCF7 cells assessed as cells with vital and intact mitochondrial membranes at 5 uM after 12 hrs by JC1 staining-based flow cytometric analysis; format: functional; summary of the method: as §1
MCF7 [5] = test: Reversal of hyperpolarized mitochondrial membrane potential in human MCF7 cells after 12 hrs by JC1 staining-based flow cytometric analysis; format: functional, cell-based
MCF7 [6] = test: Cytotoxicity against human MCF7 cells assessed as growth inhibition at 40 uM after 72 hrs by MTT assay relative to control; format: functional, cell-based
[7] = Cytotoxicity against human MCF10A cells assessed as growth inhibition at 20 uM after 72 hrs by MTT assay relative to control; format: cell-based, MCF-10A; conditions: read-out: GI
MCF7 [8] = test: Induction of apoptosis in human MCF7 assessed as viable cells at 20 uM after 5 hrs by FITC-annexin V/propidium iodide staining-based flow cytometric analysis (reference value: 93.8%); format: functional; conditions: MCF7, 5 h, read-out: Activity
[9] = target: T1, [Pyruvate dehydrogenase (acetyl-transferring)] kinase isozyme 1, mitochondrial; test: Inhibition of recombinant N-terminal 6xHis-SUMO-tagged human PDK1 (29 to 436 residues) expressed in Escherichia coli BL-21 assessed as activation of PDC at 50 uM
MCF7 [10] = test: Cytotoxicity against human MCF7 cells assessed as growth inhibition after 72 hrs by MTT assay; format: functional, cell-based; conditions: MCF7, 72 h
MCF7 [11] = test: Induction of apoptosis in human MCF7 assessed as early apoptotic cells at 20 uM after 5 hrs by FITC-annexin V/propidium iodide staining-based flow cytometric analysis (reference value: 2.38%); format: functional
Sus scrofa [12] = species: Sus scrofa; test: Activation of pig heart PDC assessed as production of NADH at 50 uM in presence of ATP
Summary of the method: (§3)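 Pig heart PDC (80 µg/ml, carrying intrinsic PDK activity) preincubated 40 min at 37 °C in Mops pH 7.20 buffer with NaF, acetyl-CoA, NADH and DTT. Kinase step 3 min at 37 °C with 55 µM ADP and 100 µM ATP, or no ATP. Stopped with ADP/pyruvate. Residual PDC activity then read as NADH formation at 340 nm, 37 °C, in Tris pH 7.8 with TPP, NAD+, pyruvate and CoA.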

MCF7 [13] = test: Induction of apoptosis in human MCF7 assessed as viable cells at 20 uM after 10 hrs by FITC-annexin V/propidium iodide staining-based flow cytometric analysis (reference value: 93.8%); format: functional; conditions: MCF7, 10 h, read-out: Activity
MCF7 [14] = test: Induction of apoptosis in human MCF7 assessed as late apoptotic cells at 20 uM after 5 hrs by FITC-annexin V/propidium iodide staining-based flow cytometric analysis (reference value: 1.95%); format: functional
[15] = target: T1, [Pyruvate dehydrogenase (acetyl-transferring)] kinase isozyme 1, mitochondrial; test: Binding affinity to recombinant N-terminal 6xHis-SUMO-tagged human PDK1 (29 to 436 residues) expressed in Escherichia coli BL-21 by isothermal titration calorimetric method
Summary of the method: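 Ligand titrated into PDK1 (10 or 20 µM) by ITC at 25 °C, 2.5 µL injections into a 300 µL cell. Protein is His-SUMO-tagged, co-expressed with GroEL/GroES in E. coli BL-21, purified by Ni-IMAC and gel filtration.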

[16] = target: T1, [Pyruvate dehydrogenase (acetyl-transferring)] kinase isozyme 1, mitochondrial; test: Inhibition of PDK1 in human MCF7 cells assessed as decrease in lactate production at 5 to 20 uM after 12 hrs; format: cell-based
[17] = target: T1, [Pyruvate dehydrogenase (acetyl-transferring)] kinase isozyme 1, mitochondrial; test: Inhibition of PDK1 in human MCF7 cells assessed as increase in ratio of oxygen consumption rate to extracellular acidification rate at 20 uM after 12 hrs; format: cell-based; summary of the method: as §2
MCF7 [18] = test: Induction of mitochondrial membrane potential depolarization in human MCF7 cells at 40 uM after 12 hrs by TMRM staining-based assay; format: functional, cell-based
MCF7 [19] = test: Cytotoxicity against human MCF7 cells assessed as growth inhibition at 20 uM after 72 hrs by IncuCyte Zoom live cells imaging method; format: functional, cell-based
MCF7 [20] = test: Induction of apoptosis in human MCF7 assessed as late apoptotic cells at 20 uM after 10 hrs by FITC-annexin V/propidium iodide staining-based flow cytometric analysis (reference value: 1.95%); format: functional
MCF7 [21] = test: Reversal of hyperpolarized mitochondrial membrane potential in human MCF7 cells assessed as cells with vital and intact mitochondrial membranes at 10 uM after 12 hrs by JC1 staining-based flow cytometric analysis; format: functional; summary of the method: as §1
[22] = target: T1, [Pyruvate dehydrogenase (acetyl-transferring)] kinase isozyme 1, mitochondrial; test: Inhibition of recombinant N-terminal 6xHis-SUMO-tagged human PDK1 (29 to 436 residues) expressed in Escherichia coli BL-21 assessed as suppression of PDC phosphorylation at S293 at 50 uM after 30 mins by Western blot method
MCF7 [23] = test: Induction of apoptosis in human MCF7 assessed as necrotic cells at 20 uM after 15 hrs by FITC-annexin V/propidium iodide staining-based flow cytometric analysis (reference value: 1.86%); format: functional
A549 [24] = test: Cytotoxicity against human A549 cells assessed as growth inhibition at 20 uM after 72 hrs by IncuCyte Zoom live cells imaging method; format: functional, cell-based
[25] = target: T1, [Pyruvate dehydrogenase (acetyl-transferring)] kinase isozyme 1, mitochondrial; test: Inhibition of PDK1 in human MCF7 cells assessed as decrease in proton production rate after 12 hrs; format: cell-based; summary of the method: as §2
MCF7 [26] = test: Induction of apoptosis in human MCF7 assessed as viable cells at 20 uM by FITC-annexin V/propidium iodide staining-based flow cytometric analysis; format: functional, cell-based; conditions: TDE = time-dependent effect
MCF7 [27] = test: Induction of apoptosis in human MCF7 assessed as early apoptotic cells at 20 uM after 10 hrs by FITC-annexin V/propidium iodide staining-based flow cytometric analysis (reference value: 2.38%); format: functional
MCF7 [28] = test: Induction of apoptosis in human MCF7 assessed as late apoptotic cells at 20 uM after 15 hrs by FITC-annexin V/propidium iodide staining-based flow cytometric analysis (reference value: 1.95%); format: functional
MCF7 [29] = test: Reversal of hyperpolarized mitochondrial membrane potential in human MCF7 cells assessed as J-monomer/J-aggregate ratio at 20 uM after 12 hrs by JC1 staining-based flow cytometric analysis; format: functional; summary of the method: as §1
[30] = target: T1, [Pyruvate dehydrogenase (acetyl-transferring)] kinase isozyme 1, mitochondrial; test: Inhibition of PDK1 in human MCF7 cells assessed as increase in oxygen consumption rate at 40 uM after 12 hrs; format: cell-based
[31] = target: T1, [Pyruvate dehydrogenase (acetyl-transferring)] kinase isozyme 1, mitochondrial; test: Inhibition of PDK1 in human MCF7 cells assessed as decrease in extracellular acidification rate after 12 hrs; format: cell-based; summary of the method: as §2
A549 [32] = test: Cytotoxicity against human A549 cells assessed as growth inhibition after 72 hrs by MTT assay; format: functional, cell-based; conditions: A549, 72 h
Sus scrofa [33] = species: Sus scrofa; test: Activation of pig heart PDC assessed as production of NADH at 50 uM in absence of ATP; summary of the method: as §3
A549 [34] = test: Cytotoxicity against human A549 cells assessed as growth inhibition at 40 uM after 72 hrs by MTT assay relative to control; format: functional, cell-based
MCF7 [35] = test: Induction of apoptosis in human MCF7 assessed as necrotic cells at 20 uM after 5 hrs by FITC-annexin V/propidium iodide staining-based flow cytometric analysis (reference value: 1.86%); format: functional
[36] = target: T1, [Pyruvate dehydrogenase (acetyl-transferring)] kinase isozyme 1, mitochondrial; test: Inhibition of recombinant N-terminal 6xHis-SUMO-tagged human PDK1 (29 to 436 residues) expressed in Escherichia coli BL-21 assessed as phosphorylation of RYHGHSMSDP at 50 uM after 30 mins by Kinase-Glo luminescent assay
MCF7 [37] = test: Induction of apoptosis in human MCF7 assessed as early apoptotic cells at 20 uM after 15 hrs by FITC-annexin V/propidium iodide staining-based flow cytometric analysis (reference value: 2.38%); format: functional
[38] = Cytotoxicity against human MCF10A cells assessed as growth inhibition at 10 uM after 72 hrs by MTT assay relative to control; format: cell-based, MCF-10A; conditions: read-out: GI
MCF7 [39] = test: Induction of apoptosis in human MCF7 assessed as viable cells at 20 uM after 15 hrs by FITC-annexin V/propidium iodide staining-based flow cytometric analysis (reference value: 93.8%); format: functional; conditions: MCF7, 15 h, read-out: Activity

For `O=C(Nc1ccc(Cl)c(C(F)(F)F)c1)C(Cl)Cl`, the Activity (MCF7 [1]) was 46.8%, the Activity (MCF7 [2]) was 3.47% and the inhibition [3] was “Dose-dependent effect”. For the same compound, the Activity (MCF7 [4]) was 79.7%, the Activity (MCF7 [5]) was “Dose-dependent effect” and the “growth inhibition (GI)” value (MCF7 [6]) was “Active”. The inhibition at 72 h, 20 µM [7] was 10.3%, the viability at 20 µM (MCF7 [8]) was 82.4% and the inhibition [9] was “Active”. The IC50 (MCF7 [10]) was 3.12 µM, the Activity (MCF7 [11]) was 1.98% and the Activity (Sus scrofa [12]) was “inactive”. The viability at 20 µM (MCF7 [13]) was 81.9%, the Activity (MCF7 [14]) was 10.2% and the Kd [15] was 40.8 µM. The inhibition [16] was “Active”, the inhibition [17] was “Active” and the Activity (MCF7 [18]) was “Active”. For the same compound, the “growth inhibition (GI)” value (MCF7 [19]) was “Active”, the Activity (MCF7 [20]) was 11.8% and the Activity (MCF7 [21]) was 65%. For the same compound, the inhibition [22] was “Active”, the Activity (MCF7 [23]) was 4.96% and the “growth inhibition (GI)” value (A549 [24]) was “Active”. For the same compound, the inhibition [25] was “Dose-dependent effect”, the Activity (MCF7 [26]) was “tde” and the Activity (MCF7 [27]) was 2.88%. For the same compound, the Activity (MCF7 [28]) was 14.2%, the Ratio (MCF7 [29]) was 1.69 and the inhibition [30] was “inactive”. The inhibition [31] was “Dose-dependent effect”, the IC50 (A549 [32]) was 7.46 µM and the Activity (Sus scrofa [33]) was “Active”. For the same compound, the “growth inhibition (GI)” value (A549 [34]) was “Active”, the Activity (MCF7 [35]) was 5.41% and the inhibition [36] was “Active”. The Activity (MCF7 [37]) was 2.65%, the inhibition at 72 h, 10 µM [38] was 3.51% and the viability at 20 µM (MCF7 [39]) was 78.2%.
